This is an account of results in ChEMBL document CHEMBL1140728, “Synthesis and biological activity of human neuropeptide S analogues modified in position 2” (J Med Chem, 2008).

Non-standard residues stand in square brackets, D forms with d. Residues, ends and D or L forms follow the SMILES beside them. Phe(4-NO2) = N[C@@H](Cc1ccc([N+](=O)[O-])cc1)C(=O)O; Phe(4-Me) = Cc1ccc(C[C@H](N)C(=O)O)cc1; 2Nal = N[C@@H](Cc1ccc2ccccc2c1)C(=O)O; hPhe = N[C@@H](CCc1ccccc1)C(=O)O; Tic = O=C(O)[C@@H]1Cc2ccccc2CN1

The term EC50 denotes the concentration that produces a half-maximal response. A word on the Emax: it is the greatest response seen or fitted, relative to the assay's reference.

The target in one assay is T1, Neuropeptide S receptor (Mus musculus, UniProt Q8BZP8).
T1 sequence (Q8BZP8 whole entry): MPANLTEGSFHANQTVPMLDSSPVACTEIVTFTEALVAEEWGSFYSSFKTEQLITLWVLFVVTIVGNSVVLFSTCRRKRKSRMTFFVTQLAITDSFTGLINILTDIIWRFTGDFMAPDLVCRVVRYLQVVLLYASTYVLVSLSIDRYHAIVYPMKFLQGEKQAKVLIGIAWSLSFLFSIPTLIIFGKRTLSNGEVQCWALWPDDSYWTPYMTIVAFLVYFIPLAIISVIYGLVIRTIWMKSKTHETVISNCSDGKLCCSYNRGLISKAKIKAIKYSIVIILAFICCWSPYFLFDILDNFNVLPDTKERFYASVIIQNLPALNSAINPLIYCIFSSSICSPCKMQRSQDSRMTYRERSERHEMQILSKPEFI
The experiment in a line: Agonist activity at mouse recombinant NPS receptor expressed in HEK293 cells assessed as intracellular calcium mobilization. It is filed as functional, cell-based. The essentials: (§1)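 HEK293 cells stably expressing mouse NPSR, kept in DMEM with 10% FBS, 2 mM L-glutamine and hygromycin (100 mg/L), were seeded at 50 000 cells/well. Next day they were loaded with Fluo-4 AM (3 µmol), probenecid (2.5 mmol) and 0.01% pluronic acid for 30 min at 37 °C. Agonist dilutions in HBSS/HEPES with 0.02% BSA were added, and FlexStation II fluorescence was read at 22 °C.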
(A change in cytosolic calcium serves as a functional read-out for many receptors and channels.)

The target of assay [1] is T2, Neuropeptide S receptor (Mus musculus) (UniProt Q8BZP8).
T2 sequence (whole entry): T1 sequence (Q8BZP8 whole entry)
As to the kind of experiment: Agonist activity at mouse recombinant NPS receptor expressed in HEK293 cells assessed as intracellular calcium mobilization relative to baseline. The assay is classed as functional, cell-based. The essentials: as §1

Turning to `CSCC[C@H](NC(=O)CNC(=O)[C@@H](NC(=O)CNC(=O)[C@@H](NC(=O)CNC(=O)[C@H](CC(N)=O)NC(=O)[C@H](CCCNC(=N)N)NC(=O)[C@H](Cc1ccc(C)cc1)NC(=O)[C@@H](N)CO)C(C)C)[C@@H](C)O)C(=O)N[C@@H](CCCCN)C(=O)N[C@@H](CCCCN)C(=O)N[C@H](C(=O)N[C@@H](CO)C(=O)N[C@@H](Cc1ccccc1)C(=O)N[C@@H](CCC(N)=O)C(=O)N[C@@H](CCCNC(=N)N)C(=O)N[C@@H](C)C(=O)N[C@@H](CCCCN)C(=O)N[C@@H](CO)C(=O)O)[C@@H](C)O` (H-S[Phe(4-Me)]RNGVGTGMKKTSFQRAKS-OH), the half-maximal effective concentration (EC50) at Neuropeptide S receptor was 0.676 nM. The Emax in assay [1] is 317%.
With `CSCC[C@H](NC(=O)CNC(=O)[C@@H](NC(=O)CNC(=O)[C@@H](NC(=O)CNC(=O)[C@H](CC(N)=O)NC(=O)[C@H](CCCNC(=N)N)NC(=O)[C@H](Cc1ccc([N+](=O)[O-])cc1)NC(=O)[C@@H](N)CO)C(C)C)[C@@H](C)O)C(=O)N[C@@H](CCCCN)C(=O)N[C@@H](CCCCN)C(=O)N[C@H](C(=O)N[C@@H](CO)C(=O)N[C@@H](Cc1ccccc1)C(=O)N[C@@H](CCC(N)=O)C(=O)N[C@@H](CCCNC(=N)N)C(=O)N[C@@H](C)C(=O)N[C@@H](CCCCN)C(=O)N[C@@H](CO)C(=O)O)[C@@H](C)O` (H-S[Phe(4-NO2)]RNGVGTGMKKTSFQRAKS-OH), at Neuropeptide S receptor, the EC50 is 3.63 nM. In assay [1], the Emax came out at 290%.
As to `CSCC[C@H](NC(=O)CNC(=O)[C@@H](NC(=O)CNC(=O)[C@@H](NC(=O)CNC(=O)[C@H](CC(N)=O)NC(=O)[C@H](CCCNC(=N)N)NC(=O)[C@@H]1Cc2ccccc2CN1C(=O)[C@@H](N)CO)C(C)C)[C@@H](C)O)C(=O)N[C@@H](CCCCN)C(=O)N[C@@H](CCCCN)C(=O)N[C@H](C(=O)N[C@@H](CO)C(=O)N[C@@H](Cc1ccccc1)C(=O)N[C@@H](CCC(N)=O)C(=O)N[C@@H](CCCNC(=N)N)C(=O)N[C@@H](C)C(=O)N[C@@H](CCCCN)C(=O)N[C@@H](CO)C(=O)O)[C@@H](C)O` (H-S[Tic]RNGVGTGMKKTSFQRAKS-OH), on Neuropeptide S receptor, the EC50 is 8.13 nM. The Emax in assay [1] is 244%.
The like results for `CSCC[C@H](NC(=O)CNC(=O)[C@@H](NC(=O)CNC(=O)[C@@H](NC(=O)CNC(=O)[C@H](CC(N)=O)NC(=O)[C@H](CCCNC(=N)N)NC(=O)[C@H](CCc1ccccc1)NC(=O)[C@@H](N)CO)C(C)C)[C@@H](C)O)C(=O)N[C@@H](CCCCN)C(=O)N[C@@H](CCCCN)C(=O)N[C@H](C(=O)N[C@@H](CO)C(=O)N[C@@H](Cc1ccccc1)C(=O)N[C@@H](CCC(N)=O)C(=O)N[C@@H](CCCNC(=N)N)C(=O)N[C@@H](C)C(=O)N[C@@H](CCCCN)C(=O)N[C@@H](CO)C(=O)O)[C@@H](C)O` (H-S[hPhe]RNGVGTGMKKTSFQRAKS-OH) were, in that order, 4.17 nM and 216%.
On to `CSCC[C@H](NC(=O)CNC(=O)[C@@H](NC(=O)CNC(=O)[C@@H](NC(=O)CNC(=O)[C@H](CC(N)=O)NC(=O)[C@H](CCCNC(=N)N)NC(=O)[C@H](Cc1ccc2ccccc2c1)NC(=O)[C@@H](N)CO)C(C)C)[C@@H](C)O)C(=O)N[C@@H](CCCCN)C(=O)N[C@@H](CCCCN)C(=O)N[C@H](C(=O)N[C@@H](CO)C(=O)N[C@@H](Cc1ccccc1)C(=O)N[C@@H](CCC(N)=O)C(=O)N[C@@H](CCCNC(=N)N)C(=O)N[C@@H](C)C(=O)N[C@@H](CCCCN)C(=O)N[C@@H](CO)C(=O)O)[C@@H](C)O` [[2Nal2]hNPS] (H-S[2Nal]RNGVGTGMKKTSFQRAKS-OH), for which the EC50 on Neuropeptide S receptor is 2.19 nM. In addition, in assay [1], the Emax came to 213%.
In the case of “H-SFRNGVGTGMKKTSFQRAKS-OH [NEUROPEPTIDE S]”, the EC50 at Neuropeptide S receptor is 1.1 nM. For the same molecule, in assay [1], the Emax was determined as 270%.
With H-SHRNGVGTGMKKTSFQRAKS-OH, the EC50 at Neuropeptide S receptor was 132 nM. Also, the maximum response (Emax) in assay [1] stood at 288%.
The matching figures for H-SLRNGVGTGMKKTSFQRAKS-OH: 8.32 nM and 282%.
For H-SWRNGVGTGMKKTSFQRAKS-OH, the EC50 on Neuropeptide S receptor is 2.24 nM. Also, the Emax in assay [1] is 323%.
In the case of H-SYRNGVGTGMKKTSFQRAKS-OH, the EC50 at Neuropeptide S receptor is 2.34 nM. Moreover, the maximum response (Emax) in assay [1] is 312%.
